≈ marks a conversion by molar mass, not a printed value.
How the values were obtained:
[1] = Drug uptake in Wistar rat CSF at 100 mg/kg, po measured after 1 hr; format: ADME, organism-based, Cerebrospinal fluid; conditions: read-out: Drug uptake
Summary of the method: (§1)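 Male Wistar rats given oral doses of 10, 30 or 100 mg/kg. Plasma, brain and CSF collected at 1 h, and at 3 h for the 10 mg/kg dose; compound concentrations measured in each.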

[2] = biological target: T1, Voltage-dependent T-type calcium channel subunit alpha-1G (Homo sapiens, UniProt O43497); assay: Inhibition of human T-type calcium channel Cav3.1 expressed in CHO cells assessed as inhibition of calcium tail current at -90 mV holding potential measured after 150 secs by QPatch assay; format: cell-based
Summary of the method: (§2)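 CHO cells stably expressing human Cav3.1, Cav3.2 or Cav3.3, automated QPatch recording. 3-ms depolarization to +20 mV from a holding potential of -90 or -60 mV. Ca2+ tail current measured at -60 mV. Cs-glutamate internal and TEA-Cl external solution with 5 mM Ca2+. Effect read 150 s after application.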

Rattus norvegicus [3] = assay: Cardiovascular toxicity in spontaneously hypertensive rat assessed as decrease in mean […] pressure at 100 mg/kg, po by telemetry method; format: organism-based; conditions: in vivo
Summary of the method: (§3)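 Conscious, freely moving male spontaneously hypertensive rats with telemetry recording MAP, HR and ECG. Single oral dose (5 ml/kg) given as a suspension in 0.5% w/v methylcellulose in water, in the morning during the sleep phase. Vehicle controls run in parallel, n = 8 per group.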

[4] = Drug uptake in Wistar rat brain at 100 mg/kg, po measured after 1 hr; format: ADME, organism-based; conditions: read-out: Drug uptake; summary of the method: as §1
[5] = Drug uptake in Wistar rat brain at 10 mg/kg, po measured after 3 hrs; format: ADME, organism-based; conditions: read-out: Drug uptake; summary of the method: as §1
[6] = Tmax in Beagle dog plasma at 10 mg/kg, po; format: ADME, organism-based, Canis lupus familiaris
Rattus norvegicus [7] = assay: Anticonvulsant activity in WAG/Rij rat model of generalized nonconvulsive absence-like epilepsy assessed as decrease in duration of spontaneous seizures at 100 mg/kg, po administered as single dose at beginning of nocturnal active phase measured over 4 hrs by radiotelometry relative to vehicle control
[8] = biological target: Voltage-dependent L-type calcium channel subunit alpha-1C (Homo sapiens, UniProt Q13936); assay: Inhibition of recombinant […] calcium channel Cav1.2 (unknown origin) expressed in HEK293 cells assessed as inhibition of Kcl-induced calcium influx preincubated for 3 mins prior CaCl2 addition by Fluo-4-AM dye-based FLIPR assay; format: cell-based
Summary of the method: (§4)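 HEK293 cells stably expressing the channel, seeded overnight and loaded 1 h at 37°C with 3 µM Fluo-4-AM. Compounds given as a 3-fold dilution series from 10 µM to 0.05 nM and incubated 3 min. For T-type channels, dilutions in TEAC buffer and stimulation with 10 mM final CaCl2. For Cav1.2, dilutions in assay buffer and stimulation with 20 mM final KCl. IC50 from area under the fluorescence trace against vehicle; mean of at least two experiments.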

[9] = Drug uptake in Wistar rat CSF at 10 mg/kg, po measured after 1 hr; format: ADME, organism-based, Cerebrospinal fluid; conditions: read-out: Drug uptake; summary of the method: as §1
MDR1 = assay: Efflux ratio of permeability in MDCK cells expressing MDR1 (unknown origin); format: ADME, cell-based, Canis lupus familiaris; conditions: dog
Summary of the method: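 MDR1-transfected MDCK cell monolayers. Compound tested at 1 µM. Apparent permeability measured in both directions, apical to basolateral and basolateral to apical. Efflux ratio taken from the two directional permeabilities.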

[10] = Aqueous solubility of the compound at pH 4 by UV-HPLC method; format: physicochemical
Summary of the method: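 Compound dispensed from a 10 mM DMSO stock and the solvent evaporated. Residue stirred 24 h at room temperature in buffer: citrate (55 mM) pH 4.0 or phosphate (67 mM) pH 7.0. Mixture filtered by centrifugation. Filtrate concentration measured by HPLC-UV against calibration solutions.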

[11] = biological target: Voltage-dependent T-type calcium channel subunit alpha-1I (Homo sapiens, UniProt Q9P0X4); assay: Inhibition of T-type calcium channel Cav3.3 (unknown origin) expressed in HEK293 cells assessed as calcium influx by Fluo-4-AM dye-based FLIPR assay; format: cell-based; summary of the method: as §4
[12] = Clearance in Wistar rat plasma at 0.2 mg/kg, iv administered 2 hrs after aminobenzotriazol-treatment; format: ADME, organism-based
Summary of the method: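 Male Wistar rats dosed iv at 0.2 mg/kg or po at 2 mg/kg. In the inhibited arm, the broad CYP inhibitor aminobenzotriazol was given orally 2 h before dosing. Clearance, Vss and half-life derived from plasma concentrations after the iv dose; Cmax and Tmax from the po dose.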

[13] = biological target: T1, Voltage-dependent T-type calcium channel subunit alpha-1G; assay: Inhibition of T-type calcium channel Cav3.1 (unknown origin) expressed in HEK293 cells assessed as calcium influx by Fluo-4-AM dye-based FLIPR assay; format: cell-based; summary of the method: as §4
[14] = Fraction unbound in rat plasma; format: ADME, cell-free
[15] = Tmax in Wistar rat plasma at 2 mg/kg, po; format: ADME, organism-based
[16] = Plasma concentration in Wistar rat at 100 mg/kg, po measured after 1 hr; format: ADME, organism-based
[17] = biological target: T1, Voltage-dependent T-type calcium channel subunit alpha-1G; assay: Inhibition of human T-type calcium channel Cav3.1 expressed in CHO cells assessed as inhibition of calcium tail current at -60 mV holding potential measured after 150 secs by QPatch assay; format: cell-based; summary of the method: as §2
[18] = Plasma concentration in Wistar rat at 30 mg/kg, po measured after 1 hr; format: ADME, organism-based
Rattus norvegicus [19] = assay: Cardiovascular toxicity in spontaneously hypertensive rat assessed as increase in PR interval of ECG at 100 mg/kg, po; format: organism-based; conditions: in vivo; summary of the method: as §3
Rattus norvegicus [20] = assay: Cardiovascular toxicity in spontaneously hypertensive rat assessed as induction of AV block type 2 at 100 mg/kg, po by telemetry method; format: organism-based; conditions: in vivo; summary of the method: as §3
Cytochrome P450 3A4 [21] = biological target: T2, Cytochrome P450 3A4 (Homo sapiens, UniProt P08684); assay: Inhibition of CYP3A4 (unknown origin) using testosterone as substrate; format: ADME
[22] = Drug uptake in Wistar rat CSF at 30 mg/kg, po measured after 1 hr; format: ADME, organism-based, Cerebrospinal fluid; conditions: read-out: Drug uptake; summary of the method: as §1
[23] = Tmax in Wistar rat plasma at 2 mg/kg, po administered 2 hrs after aminobenzotriazol-treatment; format: ADME, organism-based
Summary of the method: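 Rats dosed orally with the CYP inhibitor aminobenzotriazol 2 h before the iv dose of 0.2 mg/kg. Oral dose was 2 mg/kg.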

[24] = Fraction unbound in human plasma; format: ADME, cell-free
Cytochrome P450 3A4 [25] = biological target: T2, Cytochrome P450 3A4; assay: Inhibition of CYP3A4 (unknown origin) using midazolam as substrate; format: ADME
[26] = biological target: Voltage-dependent T-type calcium channel subunit alpha-1H (Homo sapiens, UniProt O95180); assay: Inhibition of recombinant T-type calcium channel Cav3.2 (unknown origin) expressed in HEK293 cells assessed as inhibition of CaCl2-induced calcium influx preincubated for 3 mins prior CaCl2 addition by Fluo-4-AM dye-based FLIPR assay; format: cell-based
Summary of the method: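 HEK293 cells stably expressing Cav3.2, plated overnight at 37°C, loaded 1 h at 37°C with 3 µM Fluo-4-AM in HBSS/Hepes pH 7.4, then washed. Compound in TEAC buffer (100 mM tetraethylammonium chloride, pH 7.2), 3-fold series from 10 µM to 0.05 nM, 3 min before CaCl2 to a final 10 mM. IC50 fitted sigmoidally to the fluorescence AUC against vehicle signal; mean of at least two independent experiments.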

Cytochrome P450 2D6 = Cytochrome P450 2D6 (Homo sapiens, UniProt P10635); assay: Inhibition of CYP2D6 (unknown origin)
[27] = Plasma concentration in Wistar rat at 10 mg/kg, po measured after 1 hr; format: ADME, organism-based
[28] = Metabolic stability in mouse microsomes measured per mg protein; format: ADME, Microsome

T1 sequence (O43497 whole entry): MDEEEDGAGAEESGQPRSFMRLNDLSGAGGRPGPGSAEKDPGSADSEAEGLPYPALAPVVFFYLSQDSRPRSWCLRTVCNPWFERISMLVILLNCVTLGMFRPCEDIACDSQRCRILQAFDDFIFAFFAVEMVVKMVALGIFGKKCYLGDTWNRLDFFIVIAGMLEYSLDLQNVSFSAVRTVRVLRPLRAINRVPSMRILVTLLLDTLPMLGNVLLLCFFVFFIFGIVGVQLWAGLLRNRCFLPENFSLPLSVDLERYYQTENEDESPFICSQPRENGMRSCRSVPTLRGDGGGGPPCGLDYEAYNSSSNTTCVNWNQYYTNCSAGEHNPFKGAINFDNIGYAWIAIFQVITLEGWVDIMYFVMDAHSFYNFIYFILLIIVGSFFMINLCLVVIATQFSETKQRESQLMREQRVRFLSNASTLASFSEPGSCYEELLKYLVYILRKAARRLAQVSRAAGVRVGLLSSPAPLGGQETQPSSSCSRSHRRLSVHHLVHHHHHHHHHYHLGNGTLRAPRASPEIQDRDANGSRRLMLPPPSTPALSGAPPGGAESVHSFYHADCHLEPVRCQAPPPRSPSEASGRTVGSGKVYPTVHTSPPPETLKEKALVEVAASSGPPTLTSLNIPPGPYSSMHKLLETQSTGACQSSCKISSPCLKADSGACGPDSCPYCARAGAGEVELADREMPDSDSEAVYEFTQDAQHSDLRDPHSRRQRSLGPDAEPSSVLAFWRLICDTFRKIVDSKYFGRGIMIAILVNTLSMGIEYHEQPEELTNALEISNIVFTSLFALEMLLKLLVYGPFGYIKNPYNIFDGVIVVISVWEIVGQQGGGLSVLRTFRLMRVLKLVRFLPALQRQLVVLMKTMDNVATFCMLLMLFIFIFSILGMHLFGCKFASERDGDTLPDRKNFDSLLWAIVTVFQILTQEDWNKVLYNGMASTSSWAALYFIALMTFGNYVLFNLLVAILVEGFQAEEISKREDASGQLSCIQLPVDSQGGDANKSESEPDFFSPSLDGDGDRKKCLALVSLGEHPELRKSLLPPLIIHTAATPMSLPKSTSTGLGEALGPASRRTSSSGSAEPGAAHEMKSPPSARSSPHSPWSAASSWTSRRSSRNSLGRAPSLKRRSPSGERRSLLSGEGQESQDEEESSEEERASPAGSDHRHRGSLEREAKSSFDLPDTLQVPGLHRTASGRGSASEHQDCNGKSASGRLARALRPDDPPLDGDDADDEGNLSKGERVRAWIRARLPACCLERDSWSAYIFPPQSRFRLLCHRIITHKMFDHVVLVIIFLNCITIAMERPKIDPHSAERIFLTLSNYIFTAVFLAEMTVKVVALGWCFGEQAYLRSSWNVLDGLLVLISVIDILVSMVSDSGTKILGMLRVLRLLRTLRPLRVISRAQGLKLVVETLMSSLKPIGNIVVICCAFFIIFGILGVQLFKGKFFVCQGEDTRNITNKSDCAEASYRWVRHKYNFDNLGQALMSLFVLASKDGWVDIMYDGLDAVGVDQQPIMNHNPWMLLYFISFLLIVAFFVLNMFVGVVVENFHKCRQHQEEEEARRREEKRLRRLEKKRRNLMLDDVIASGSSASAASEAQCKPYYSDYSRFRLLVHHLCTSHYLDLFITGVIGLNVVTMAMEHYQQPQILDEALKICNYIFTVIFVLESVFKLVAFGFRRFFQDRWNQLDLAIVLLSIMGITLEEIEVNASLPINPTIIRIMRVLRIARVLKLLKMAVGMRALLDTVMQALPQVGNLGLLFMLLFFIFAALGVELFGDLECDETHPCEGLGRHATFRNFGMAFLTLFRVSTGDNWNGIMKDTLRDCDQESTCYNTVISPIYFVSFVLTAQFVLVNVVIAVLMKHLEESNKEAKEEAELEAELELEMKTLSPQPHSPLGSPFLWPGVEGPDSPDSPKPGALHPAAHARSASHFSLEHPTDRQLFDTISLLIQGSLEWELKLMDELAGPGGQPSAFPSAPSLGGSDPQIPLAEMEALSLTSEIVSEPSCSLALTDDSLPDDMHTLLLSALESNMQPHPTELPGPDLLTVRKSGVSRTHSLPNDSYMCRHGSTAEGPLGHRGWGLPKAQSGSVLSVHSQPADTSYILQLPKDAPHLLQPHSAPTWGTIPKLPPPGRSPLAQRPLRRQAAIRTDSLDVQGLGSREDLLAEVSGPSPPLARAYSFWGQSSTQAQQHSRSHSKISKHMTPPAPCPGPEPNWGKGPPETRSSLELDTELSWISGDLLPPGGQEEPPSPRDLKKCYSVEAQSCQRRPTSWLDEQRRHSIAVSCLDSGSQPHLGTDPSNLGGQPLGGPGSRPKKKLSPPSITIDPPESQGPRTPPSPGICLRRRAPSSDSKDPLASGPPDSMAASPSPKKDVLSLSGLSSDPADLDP
T2 sequence (P08684 whole entry): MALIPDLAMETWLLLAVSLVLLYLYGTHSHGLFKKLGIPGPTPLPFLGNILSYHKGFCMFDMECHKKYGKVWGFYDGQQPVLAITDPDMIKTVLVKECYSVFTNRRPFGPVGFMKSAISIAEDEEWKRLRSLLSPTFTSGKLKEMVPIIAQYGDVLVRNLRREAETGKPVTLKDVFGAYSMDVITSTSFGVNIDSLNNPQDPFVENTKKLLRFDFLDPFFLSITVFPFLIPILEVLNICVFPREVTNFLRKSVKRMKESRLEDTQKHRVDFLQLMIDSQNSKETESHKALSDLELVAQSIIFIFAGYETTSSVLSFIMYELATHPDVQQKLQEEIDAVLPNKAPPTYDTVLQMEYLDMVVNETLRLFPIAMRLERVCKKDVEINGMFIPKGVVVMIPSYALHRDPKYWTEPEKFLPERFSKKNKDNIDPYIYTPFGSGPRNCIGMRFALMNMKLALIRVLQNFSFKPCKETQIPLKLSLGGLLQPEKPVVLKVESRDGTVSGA
Sequence of Voltage-dependent L-type calcium channel subunit alpha-1C (Q13936 whole entry): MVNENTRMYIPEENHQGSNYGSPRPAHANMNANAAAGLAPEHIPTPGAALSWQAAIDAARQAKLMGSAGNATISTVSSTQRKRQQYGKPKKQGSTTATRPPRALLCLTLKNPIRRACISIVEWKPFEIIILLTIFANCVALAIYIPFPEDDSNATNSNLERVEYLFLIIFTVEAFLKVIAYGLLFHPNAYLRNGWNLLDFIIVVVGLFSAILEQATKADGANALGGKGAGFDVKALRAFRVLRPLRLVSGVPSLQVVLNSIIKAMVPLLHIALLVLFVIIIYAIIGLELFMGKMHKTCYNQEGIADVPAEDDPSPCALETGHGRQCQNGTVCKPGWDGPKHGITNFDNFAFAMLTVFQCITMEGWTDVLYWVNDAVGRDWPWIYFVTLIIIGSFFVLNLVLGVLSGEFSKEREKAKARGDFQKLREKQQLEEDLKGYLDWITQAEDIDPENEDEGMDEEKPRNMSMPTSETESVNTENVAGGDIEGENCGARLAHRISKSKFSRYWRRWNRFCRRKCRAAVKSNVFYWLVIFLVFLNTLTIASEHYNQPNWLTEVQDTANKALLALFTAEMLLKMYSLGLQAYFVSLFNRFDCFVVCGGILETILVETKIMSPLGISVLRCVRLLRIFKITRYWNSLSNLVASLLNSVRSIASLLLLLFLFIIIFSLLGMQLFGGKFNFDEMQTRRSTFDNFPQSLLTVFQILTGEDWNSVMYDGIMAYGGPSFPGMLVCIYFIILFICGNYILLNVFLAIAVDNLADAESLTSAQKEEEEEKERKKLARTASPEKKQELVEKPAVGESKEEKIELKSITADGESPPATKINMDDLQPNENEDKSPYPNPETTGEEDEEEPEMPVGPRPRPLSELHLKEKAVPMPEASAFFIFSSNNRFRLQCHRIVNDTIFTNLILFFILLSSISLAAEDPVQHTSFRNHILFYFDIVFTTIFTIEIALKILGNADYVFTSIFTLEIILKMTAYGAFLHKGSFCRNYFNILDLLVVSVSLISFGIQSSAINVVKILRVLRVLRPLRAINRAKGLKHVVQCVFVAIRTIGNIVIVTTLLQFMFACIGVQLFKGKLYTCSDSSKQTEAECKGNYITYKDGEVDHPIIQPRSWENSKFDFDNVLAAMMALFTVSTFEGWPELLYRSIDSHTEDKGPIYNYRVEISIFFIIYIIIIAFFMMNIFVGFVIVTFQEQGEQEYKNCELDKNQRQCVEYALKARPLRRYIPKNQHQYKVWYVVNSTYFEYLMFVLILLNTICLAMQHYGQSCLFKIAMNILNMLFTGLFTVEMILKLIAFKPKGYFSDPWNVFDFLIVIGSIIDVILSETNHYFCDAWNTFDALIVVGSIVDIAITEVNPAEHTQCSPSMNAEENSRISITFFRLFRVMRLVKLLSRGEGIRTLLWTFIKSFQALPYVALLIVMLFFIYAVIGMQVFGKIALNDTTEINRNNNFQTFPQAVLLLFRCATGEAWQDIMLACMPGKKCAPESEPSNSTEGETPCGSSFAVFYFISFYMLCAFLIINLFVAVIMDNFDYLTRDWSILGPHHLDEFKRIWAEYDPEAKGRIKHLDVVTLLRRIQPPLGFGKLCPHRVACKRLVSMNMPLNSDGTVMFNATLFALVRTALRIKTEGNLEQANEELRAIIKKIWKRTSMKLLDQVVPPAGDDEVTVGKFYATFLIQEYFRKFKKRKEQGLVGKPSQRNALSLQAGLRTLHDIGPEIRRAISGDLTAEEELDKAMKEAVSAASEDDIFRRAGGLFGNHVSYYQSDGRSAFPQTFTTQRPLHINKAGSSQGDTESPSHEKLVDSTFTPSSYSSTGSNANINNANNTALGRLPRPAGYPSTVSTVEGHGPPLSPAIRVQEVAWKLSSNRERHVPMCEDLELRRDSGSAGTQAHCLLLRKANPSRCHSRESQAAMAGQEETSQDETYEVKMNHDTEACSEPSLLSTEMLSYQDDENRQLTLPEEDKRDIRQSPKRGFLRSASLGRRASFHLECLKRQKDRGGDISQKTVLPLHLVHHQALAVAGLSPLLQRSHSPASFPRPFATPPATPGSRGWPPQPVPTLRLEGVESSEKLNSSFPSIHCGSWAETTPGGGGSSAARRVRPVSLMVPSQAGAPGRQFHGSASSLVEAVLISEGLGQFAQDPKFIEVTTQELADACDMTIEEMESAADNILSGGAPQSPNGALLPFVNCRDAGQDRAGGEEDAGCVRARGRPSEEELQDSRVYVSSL

Q: For `O=C(Nc1ccc(F)cc1)N1N=C(c2ccncc2)CC1c1ccc(F)cc1` (stereo not given), which concentration at 1 h [1] is on record?
A: 61 nM

Q: And the IC50 [2]?
A: 1800 nM

Q: What about the Activity (Rattus norvegicus [3]) of the same molecule?
A: 12 mmHg

Q: What about the concentration at 1 h [4] of the same molecule?
A: 4270 nM

Q: And the concentration at 3 h [5]?
A: 1150 nM

Q: And the Tmax [6]?
A: 45 min

Q: And the inhibition in vivo at 100 mg/kg (Rattus norvegicus [7])?
A: > 99%

Q: And the IC50 [8]?
A: 6400 nM

Q: What about the concentration at 1 h [9] of the same molecule?
A: 19 nM

Q: And the efflux ratio (MDR1)?
A: 1

Q: What about the solubility [10] of the same molecule?
A: 33 µg/mL (≈ 87.2 µM)

Q: And the IC50 [11]?
A: 340 nM

Q: What about the clearance [12] of the same molecule?
A: 1.6 mL/min/kg

Q: What about the IC50 [13] of the same molecule?
A: 29 nM

Q: What about the fraction unbound [14] of the same molecule?
A: 0.03

Q: And the Tmax [15]?
A: 15 min

Q: And the concentration at 1 h [16]?
A: 1230 nM

Q: And the IC50 [17]?
A: 450 nM

Q: And the concentration at 1 h [18]?
A: 630 nM

Q: And the Activity (Rattus norvegicus [19])?
A: Toxic

Q: What about the Activity (Rattus norvegicus [20]) of the same molecule?
A: Toxic

Q: What about the IC50 (Cytochrome P450 3A4 [21]) of the same molecule?
A: 1800 nM

Q: What about the concentration at 1 h [22] of the same molecule?
A: 47 nM

Q: What about the Tmax [23] of the same molecule?
A: 396 min

Q: What about the fraction unbound [24] of the same molecule?
A: 0.02

Q: And the IC50 (Cytochrome P450 3A4 [25])?
A: 18000 nM

Q: And the IC50 [26]?
A: 33 nM

Q: What about the IC50 (Cytochrome P450 2D6) of the same molecule?
A: 44000 nM

Q: What about the concentration at 1 h [27] of the same molecule?
A: 270 nM

Q: And the microsomal CLint [28]?
A: 37 µL/min/mg

— ChEMBL document CHEMBL3853331, “Preparation, Antiepileptic Activity, and Cardiovascular Safety of Dihydropyrazoles as Brain-Penetrant T-Type Calcium Channel Blockers” (J Med Chem, 2016)
